Experimental data reported in ChEMBL document CHEMBL3286272, “Synthesis, biological, and biophysical studies of DAG-indololactones designed as selective activators of RasGRP” (Bioorg Med Chem, 2014).
Activity calls are given as the source filed them.

Columns and labels:
Assay type in all cases: cell-based
[1] = target: Protein kinase C delta type (Homo sapiens) (UniProt Q05655); experiment: Binding affinity to recombinant human GFP-tagged PKC-delta expressed in human LNCAP cells assessed as induction of protein translocation from plasma membrane to internal membrane at 1000 nM after 2 to 10 mins by confocal microscopic analysis
Method in brief: (§1)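 Human GFP-PKCδ or GFP-RasGRP3 is expressed transiently in LNCaP cells, which were plated at 80,000 cells/ml, transfected after 48 h and imaged live 24 h after transfection. Cells are treated with ligand ([…]) or PMA (1000 nM). Confocal images (488 nm excitation, 500–530 nm emission) are taken every 30 s for 30 min. Representative images, n = 3–6.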

[2] = target: T1, Ras guanyl-releasing protein 3 (Homo sapiens) (UniProt Q8IV61); experiment: Binding affinity to recombinant human GFP-tagged RasGRP3 expressed in human LNCAP cells assessed as induction of protein translocation from plasma membrane to internal membrane at 1000 nM after 2 to 10 mins by confocal microscopic analysis; method in brief: as §1
T1 sequence (whole entry): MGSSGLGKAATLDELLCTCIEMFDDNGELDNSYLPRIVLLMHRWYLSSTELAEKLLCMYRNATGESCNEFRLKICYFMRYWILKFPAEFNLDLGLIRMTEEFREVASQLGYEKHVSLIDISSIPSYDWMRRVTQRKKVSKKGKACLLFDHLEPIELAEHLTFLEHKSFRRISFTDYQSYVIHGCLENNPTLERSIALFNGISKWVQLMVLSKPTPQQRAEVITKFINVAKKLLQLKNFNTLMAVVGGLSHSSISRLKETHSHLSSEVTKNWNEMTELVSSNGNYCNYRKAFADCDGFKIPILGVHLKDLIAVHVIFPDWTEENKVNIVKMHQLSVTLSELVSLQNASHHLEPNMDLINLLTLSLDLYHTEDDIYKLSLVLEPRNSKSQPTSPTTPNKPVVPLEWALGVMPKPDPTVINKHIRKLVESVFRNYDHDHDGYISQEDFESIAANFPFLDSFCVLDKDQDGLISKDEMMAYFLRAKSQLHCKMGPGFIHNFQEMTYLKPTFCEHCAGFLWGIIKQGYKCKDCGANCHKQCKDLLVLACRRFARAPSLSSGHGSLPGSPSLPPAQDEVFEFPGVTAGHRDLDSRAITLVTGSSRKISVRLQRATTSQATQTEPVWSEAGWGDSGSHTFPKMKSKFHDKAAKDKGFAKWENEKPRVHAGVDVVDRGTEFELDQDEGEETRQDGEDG

[3] = target: T1, Ras guanyl-releasing protein 3 (Homo sapiens); experiment: Activation of RasGRP3 (unknown origin) overexpressed in HEK293 cells assessed as protein phosphorylation at T133 at 0.1 to 30 uM after 30 mins by Western blot analysis
[4] = target: Protein kinase C delta type (Homo sapiens) (UniProt Q05655); experiment: Activation of PKC-delta in HEK293 cells overexpressing RasGRP3 assessed as protein phosphorylation at S299 at 0.1 to 30 uM after 30 mins by Western blot analysis
[5] = target: T1, Ras guanyl-releasing protein 3 (Homo sapiens); experiment: Activation of RasGRP3 (unknown origin) overexpressed in HEK293 cells assessed as ERK1/2 phosphorylation at 0.1 to 30 uM after 30 mins by Western blot analysis
[6] = target: Protein kinase C delta type (Homo sapiens) (UniProt Q05655); experiment: Activation of PKC-delta in HEK293 cells assessed as protein phosphorylation at S299 at 0.1 to 30 uM after 30 mins by Western blot analysis

Measured: Activity

Chain of Protein kinase C delta type (Homo sapiens) (Q05655 whole entry, looked up): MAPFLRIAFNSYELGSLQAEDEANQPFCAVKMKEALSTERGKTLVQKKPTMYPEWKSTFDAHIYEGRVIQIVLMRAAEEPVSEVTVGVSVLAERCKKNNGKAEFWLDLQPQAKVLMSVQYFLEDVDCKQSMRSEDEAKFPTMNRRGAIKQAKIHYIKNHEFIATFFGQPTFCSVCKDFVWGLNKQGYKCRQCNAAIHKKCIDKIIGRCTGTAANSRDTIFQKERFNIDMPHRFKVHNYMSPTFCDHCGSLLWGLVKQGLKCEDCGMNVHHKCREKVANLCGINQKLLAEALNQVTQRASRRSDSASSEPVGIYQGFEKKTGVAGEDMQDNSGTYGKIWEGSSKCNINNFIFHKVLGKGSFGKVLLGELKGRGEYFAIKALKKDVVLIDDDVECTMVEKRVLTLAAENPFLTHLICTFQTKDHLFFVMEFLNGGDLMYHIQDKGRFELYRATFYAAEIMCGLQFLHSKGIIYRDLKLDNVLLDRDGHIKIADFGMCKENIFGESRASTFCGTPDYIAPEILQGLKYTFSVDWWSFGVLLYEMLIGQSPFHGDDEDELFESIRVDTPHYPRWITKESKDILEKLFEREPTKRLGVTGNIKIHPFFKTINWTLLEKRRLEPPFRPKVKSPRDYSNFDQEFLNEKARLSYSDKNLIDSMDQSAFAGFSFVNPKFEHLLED

CCCC(=O)O[C@@H]1[C@@H](C)[C@@]2(O)[C@@H](C=C(CO)C[C@]3(O)C(=O)C(C)=C[C@@H]23)[C@@H]2C(C)(C)[C@]12OC(=O)CCC
active: [1] | [2]

CCCCCCCCCCCCCC(=O)O[C@@H]1[C@@H](C)[C@@]2(O)[C@@H](C=C(CO)C[C@]3(O)C(=O)C(C)=C[C@@H]23)[C@@H]2C(C)(C)[C@]12OC(C)=O
active: all assays above
